Here are results for 13 compounds from ChEMBL document CHEMBL3576849, “De Novo Conception of Small Molecule Modulators Based on Endogenous Peptide Ligands: Pyrrolodiazepin-2-one γ-Turn Mimics That Differentially Modulate Urotensin II Receptor-Mediated Vasoconstriction ex Vivo” (J Med Chem, 2015).

In assay [1] the target is T1, Urotensin-2 receptor (Homo sapiens) (UniProt Q9UKP6).
T1 sequence (whole entry): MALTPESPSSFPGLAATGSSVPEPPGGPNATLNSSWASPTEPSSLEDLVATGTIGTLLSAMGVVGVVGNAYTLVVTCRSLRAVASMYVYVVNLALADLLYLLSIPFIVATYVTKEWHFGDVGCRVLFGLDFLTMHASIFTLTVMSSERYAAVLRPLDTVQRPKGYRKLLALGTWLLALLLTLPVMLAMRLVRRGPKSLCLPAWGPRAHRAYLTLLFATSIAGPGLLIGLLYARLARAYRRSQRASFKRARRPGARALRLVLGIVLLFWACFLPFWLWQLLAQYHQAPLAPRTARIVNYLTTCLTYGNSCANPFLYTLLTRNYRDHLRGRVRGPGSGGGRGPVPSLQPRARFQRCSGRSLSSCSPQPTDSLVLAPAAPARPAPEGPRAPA
Put plainly: Effect on [125I]-human urotensin-2 binding to human urotensin-2 receptor expressed in CHO cells at 100 uM after 90 mins by gamma counting analysis relative to control. Format: cell-based. A digest of the protocol:
(§1)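 Whole CHO cells stably expressing human UT, plated at 150,000 cells/well, incubated with test compound (100 µM) and 0.2 nM 125I-hUII for 90 min at room temperature. Cells were washed and lysed, and bound radioactivity was gamma-counted. Results are % of specific binding without competitor. Non-specific binding was defined with 10 µM hUII. At least triplicate; mean ± S.E.M.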

In assay [2] the target is T2, Urotensin-2 receptor (Rattus norvegicus) (UniProt P49684).
T2 sequence (whole entry): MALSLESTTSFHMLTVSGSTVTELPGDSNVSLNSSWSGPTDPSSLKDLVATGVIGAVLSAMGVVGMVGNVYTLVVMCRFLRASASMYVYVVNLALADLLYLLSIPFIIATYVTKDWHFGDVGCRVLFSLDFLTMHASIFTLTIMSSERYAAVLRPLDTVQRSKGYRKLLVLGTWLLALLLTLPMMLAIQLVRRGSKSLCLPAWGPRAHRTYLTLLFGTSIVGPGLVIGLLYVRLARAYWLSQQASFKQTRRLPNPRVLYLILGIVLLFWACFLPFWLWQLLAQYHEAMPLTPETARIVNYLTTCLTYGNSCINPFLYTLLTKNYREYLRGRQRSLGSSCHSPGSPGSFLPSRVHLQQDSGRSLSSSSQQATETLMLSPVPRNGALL
Put plainly: Agonist activity at urotensin-2 receptor in Sprague-Dawley rat thoracic aortic ring assessed as induction of aortic ring contraction at 10 to 100 uM. A digest of the protocol: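 Thoracic aortic rings from adult male Sprague-Dawley rats (250–300 g, killed by CO2 asphyxiation); analog added alone to the organ chamber at 10 or 100 µM to test for contraction. 40 mM KCl contractions served as control at start and end. Run at least in triplicate.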

Assay [3] addresses T2, Urotensin-2 receptor (Rattus norvegicus). Kind of assay: Modulation of urotensin-2 receptor in Sprague-Dawley rat thoracic aortic ring assessed as human urotensin-2 Emax for induction of aortic ring contraction at 11 uM preincubated for 15 mins followed by human urotensin-2 addition (reference value: 116 +/- 3%).
For assay [4] the target is unchanged. Put plainly: Modulation of urotensin-2 receptor in Sprague-Dawley rat thoracic aortic ring assessed as urotensin-2 related peptide Emax for induction of aortic ring contraction at 11 uM preincubated for 15 mins followed by urotensin-2 related peptide addition (reference value: 132 +/- 4%).
For assay [5] the target is unchanged. Put plainly: Modulation of urotensin-2 receptor in Sprague-Dawley rat thoracic aortic ring assessed as human urotensin-2 Emax for induction of aortic ring contraction at 8 uM preincubated for 15 mins followed by human urotensin-2 addition (reference value: 116 +/- 3%). A digest of the protocol:
(§2)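 Thoracic aortic rings from adult male Sprague-Dawley rats (250–300 g, killed by CO2). Rings were exposed to test compound for 15 min, then cumulative hUII concentration-response curves were run (10-10–3.10-6 M). Contraction is expressed as % of the 40 mM KCl response, with KCl given at the start and end. EC50/pEC50/Emax come from a variable-slope sigmoidal fit. At least triplicate.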

Assay [6] has the same target. Kind of assay: Modulation of urotensin-2 receptor in Sprague-Dawley rat thoracic aortic ring assessed as urotensin-2 related peptide Emax for induction of aortic ring contraction at 8 uM preincubated for 15 mins followed by urotensin-2 related peptide addition (reference value: 132 +/- 4%).
Assay [7] concerns the target T1, Urotensin-2 receptor (Homo sapiens). Put plainly: Displacement of [125I]-human urotensin-2 from human urotensin-2 receptor expressed in CHO cells at 100 uM after 90 mins by gamma counting analysis relative to control. Format: cell-based. A digest of the protocol:
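Incubated 90 min at room temperature with 100 µM compound plus 0.2 nM 125I-hUII (chloramine-T labelled). Cells washed and lysed, bound radioactivity gamma-counted. Reported as % of specific binding without competitor; nonspecific binding defined with 10 µM hUII. At least triplicate.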
On the technique in general: Loss of bound radioactivity is the signal in a displacement assay; it reports binding, not function.

Assay [8] deals with T2, Urotensin-2 receptor (Rattus norvegicus). Put plainly: Modulation of urotensin-2 receptor in Sprague-Dawley rat thoracic aortic ring assessed as human urotensin-2 Emax for induction of aortic ring contraction at 10 uM preincubated for 15 mins followed by human urotensin-2 addition (reference value: 116 +/- 3%). A digest of the protocol:
as §2

The target is the same in assay [9]. Kind of assay: Modulation of urotensin-2 receptor in Sprague-Dawley rat thoracic aortic ring assessed as urotensin-2 related peptide Emax for induction of aortic ring contraction at 10 uM preincubated for 15 mins followed by urotensin-2 related peptide addition (reference value: 132 +/- 4%).
Assay [10] has the same target. Kind of assay: Modulation of urotensin-2 receptor in Sprague-Dawley rat thoracic aortic ring assessed as human urotensin-2 Emax for induction of aortic ring contraction at 14 uM preincubated for 15 mins followed by human urotensin-2 addition (reference value: 116 +/- 3%).
For assay [11] the target is unchanged. Put plainly: Modulation of urotensin-2 receptor in Sprague-Dawley rat thoracic aortic ring assessed as human urotensin-2 Emax for induction of aortic ring contraction at 4 uM preincubated for 15 mins followed by human urotensin-2 addition (reference value: 116 +/- 3%).
Assay [12] shares this target. Kind of assay: Modulation of urotensin-2 receptor in Sprague-Dawley rat thoracic aortic ring assessed as human urotensin-2 Emax for induction of aortic ring contraction at 1 uM preincubated for 15 mins followed by human urotensin-2 addition (reference value: 116 +/- 3%).
Assay [13] has the same target. Kind of assay: Modulation of urotensin-2 receptor in Sprague-Dawley rat thoracic aortic ring assessed as reduction of human urotensin-2-induced aortic ring contraction preincubated for 15 mins followed by human urotensin-2 addition.
The target is the same in assay [14]. Put plainly: Modulation of urotensin-2 receptor in Sprague-Dawley rat thoracic aortic ring assessed as urotensin-2 related peptide Emax for induction of aortic ring contraction at 14 uM preincubated for 15 mins followed by urotensin-2 related peptide addition (reference value: 132 +/- 4%).
The target is the same in assay [15]. Put plainly: Noncompetitive antagonist activity at urotensin-2 receptor in Sprague-Dawley rat thoracic aortic ring assessed as reduction in human urotensin-2-induced response at 4 uM by double reciprocal plot analysis.
The species named for another assay is Rattus norvegicus. Kind of assay: Modulation of […] in Sprague-Dawley rat thoracic aortic ring assessed as change in human endothelin-1-induced aortic ring contraction at 1.4 x 10^-5 M.
Assay [16] deals with T1, Urotensin-2 receptor (Homo sapiens). Put plainly: Induction of [125I]-human urotensin-2 binding to human urotensin-2 receptor expressed in CHO cells at 100 uM after 90 mins by gamma counting analysis relative to control. Format: cell-based. A digest of the protocol:
as §1

Assay [17] addresses T2, Urotensin-2 receptor (Rattus norvegicus). Put plainly: Modulation of urotensin-2 receptor in Sprague-Dawley rat thoracic aortic ring assessed as human urotensin-2 Emax for induction of aortic ring contraction at 15 uM preincubated for 15 mins followed by human urotensin-2 addition (reference value: 116 +/- 3%). A digest of the protocol: as §2
The target is the same in assay [18]. Kind of assay: Modulation of urotensin-2 receptor in Sprague-Dawley rat thoracic aortic ring assessed as urotensin-2 related peptide Emax for induction of aortic ring contraction at 15 uM preincubated for 15 mins followed by urotensin-2 related peptide addition (reference value: 132 +/- 4%).

The source made the active and inactive calls. No cut-off for these calls is given here.

As for `NCCC[C@@H]1N[C@H](c2ccc(-c3ccccc3)cc2)c2[nH]c(C(=O)O)cc2N(CCc2ccc(O)cc2)C1=O`, the outcome in assay [1] and in assay [2] was inactive. Further, the Emax came out at 162% in assay [3] and 139% in assay [4].

Consider `NCCCC[C@@H]1N=C(c2cccc3ccccc23)c2[nH]c(C(=O)O)cc2N(CCc2ccc(O)cc2)C1=O`, for which the result in assay [1] and in assay [2] was inactive. Moreover, the Emax in assay [5] worked out at 123%; in [6], 60%.

In turn, `NCCC[C@@H]1N[C@@H](c2cccc3ccccc23)c2[nH]c(C(=O)O)cc2N(CCc2ccc(O)cc2)C1=O` gave an inhibition in assay [7] of 25%. In addition, the outcome in assay [2] was inactive. For the same compound, the Emax was found to be 148% in [8] and 238% in assay [9].

`NCCCC[C@@H]1N[C@@H](c2ccc3ccccc3c2)c2[nH]c(C(=O)O)cc2N(CCc2ccc(O)cc2)C1=O` registered an inhibition in assay [7] of 25%. Moreover, the result in [2] was inactive. For the same compound, the results for the Emax in assay [8] and in assay [9] were 194% and 107%, respectively.

With `NCCCC[C@@H]1N[C@H](c2ccc(-c3ccccc3)cc2)c2[nH]c(C(=O)O)cc2N(CCc2ccc(O)cc2)C1=O`, the inhibition in assay [7] was 25%. Further, the result (in assay [2]; in the assay listed under Rattus norvegicus) was inactive. Moreover, the Emax in assay [10] turned out to be 0%; in assay [11], 63%; in assay [12], 92%; in assay [14], 185%. Further, in assay [13], the Activity entry is “Dose-dependent effect”. Also, the Kb in [15] was 2900 nM. In [15], the pKb amounted to 5.54.

For `NCCC[C@@H]1N=C(c2ccc(-c3ccccc3)cc2)c2[nH]c(C(=O)O)cc2N(CCc2ccc(O)cc2)C1=O`, the Activity in assay [16] is 117%. In addition, in assay [2], the outcome was inactive. Also, the Emax turned out to be 97% in assay [8] and 93% in assay [9].

In turn, `NCCC[C@@H]1N[C@H](c2cccc3ccccc23)c2[nH]c(C(=O)O)cc2N(CCc2ccc(O)cc2)C1=O` showed an inhibition in assay [7] of 25%. For the same compound, the outcome in [2] was inactive. For the same compound, the figures for the Emax in [8] and in assay [9] were 139% and 210%, respectively.

In the case of `NCCCC[C@@H]1N=C(c2ccc(-c3ccccc3)cc2)c2[nH]c(C(=O)O)cc2N(CCc2ccc(O)cc2)C1=O`, the outcome in assay [1] and in assay [2] was inactive. Moreover, the figures for the Emax in assay [17] and in assay [18] were 128% and 110%, respectively.

For `NCCC[C@@H]1N=C(c2cccc3ccccc23)c2[nH]c(C(=O)O)cc2N(CCc2ccc(O)cc2)C1=O`, the outcome in [1] and in [2] was inactive. Moreover, the Emax in [8] is 74%; in assay [9], 46%.

For `NCCC[C@@H]1N=C(c2ccc3ccccc3c2)c2[nH]c(C(=O)O)cc2N(CCc2ccc(O)cc2)C1=O`, the outcome in assay [1] and in assay [2] was inactive. Also, the maximum response (Emax) in assay [8] came to 70%; in assay [9] it was 142%.

Take `NCCCC[C@@H]1N[C@@H](c2ccc(-c3ccccc3)cc2)c2[nH]c(C(=O)O)cc2N(CCc2ccc(O)cc2)C1=O`: the result in assay [1] and in assay [2] was inactive. Moreover, the Emax in assay [10] stood at 121%; in assay [14], 113%.

`NCCCC[C@@H]1N=C(c2ccc3ccccc3c2)c2[nH]c(C(=O)O)cc2N(CCc2ccc(O)cc2)C1=O`: the result in [1] and in [2] was inactive. In addition, the Emax in assay [8] amounted to 80%; in assay [9], 51%.

In assay [7], `NCCCC[C@@H]1N[C@H](c2ccc3ccccc3c2)c2[nH]c(C(=O)O)cc2N(CCc2ccc(O)cc2)C1=O` showed an inhibition of 25%. Besides, the result in [2] was inactive. Besides, the figures for the Emax in [8] and in assay [9] were 175% and 217%, respectively.

Usually Emax stands for the size of the effect at its maximum, as opposed to the concentration needed. For orientation: inhibition means the change of the read-out against control, counted positive when it falls. In general, Kb refers to the equilibrium dissociation constant of an antagonist, usually derived from a functional assay. One may read the pKb as the negative decadic logarithm of the Kb, by convention in mol/L.
